Screens: PubChem, several laboratories
Only some compounds are listed: those with a hit (about 4.8% of all), similar ones and a draw of the others.
PAFAH2 FP inh: PAFAH2 (human) inhibition. recombinant PAFAH2, FP-rhodamine activity probe, fluorescence polarization. inhibition, % at 3.39 µM. actives 0.99% (n = 340,000). AID 492956;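 active = inhibition above the mean over all tested compounds plus 3 SD, cut at about 30% in these data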;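 note: inhibitors block probe labeling of enzyme so polarization drops; 0% = enzyme with DMSO and 100% = wells lacking PAFAH2 protein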
PAFAH1B2 inh: PAFAH1B2 (human) inhibition; recombinant PAFAH1B2, FP-rhodamine activity probe, fluorescence polarization; inhibition, % at 3.39 µM; actives 1.2% (n = 340,000); AID 492953;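 active = inhibition above the mean of all tested compounds plus 3 SD, cut at about 24% in these data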;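 note: 0% = enzyme with DMSO and 100% = wells lacking PAFAH1B2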
PAFAH1B3 inh: PAFAH1B3 (human) inhibition; inhibition, % at 3.39 µM; actives 0.28% (n = 340,000); Q15102; recombinant PAFAH1B3, FP-rhodamine probe, fluorescence polarization;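 active = inhibition above the screen-wide average of all tested compounds plus 3 SD, cut at about 25% in these data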;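 note: 0% = enzyme with DMSO only and 100% = wells lacking PAFAH1B3 protein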
GRIN3A LBD mod: NR3A (human) ligand-binding domain modulation | NR3A LBD differential scanning fluorimetry, Tm shift; 0% = protein alone, 100% = glycine-bound protein | Tm shift relative to glycine control, % at 25 µM | actives 2.5% (n = 340,000) | AID 1259313;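 active = melting temperature shift of at least 10% of the positive control shift, at one fixed dose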
UCH37 DUB inh: human UCH37 deubiquitinating enzyme inhibition | Q9Y5K5 | purified proteasome/UCH37, Ub-AMC cleavage fluorescence | actives 0.33% (n = 330,000) | inhibition, % (test concentration not listed);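 active = mean inhibition over replicate wells above about 20%, limit read from the data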;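 note: 0% = compound-free wells with enzyme and 100% = wells lacking proteasome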
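Reagent: Ub-AMC substrate; assay system: Proteasome-associated human UCH37 deubiquitinase; controls: no-proteasome and no-compound wells; read-out: % inhibition of Ub-AMC cleavage fluorescence; timing: 30 min preincubation with enzyme, 25 min cleavage at room temperature; signal: AMC fluorescence from Ub-AMC cleavage, excitation 355 nm, emission 460 nm; buffer or medium: Tris-HCl pH 7.4 plus ovalbumin, ATP-MgCl2, DTT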
pPAFAH FP inh: pPAFAH (human) enzyme inhibition. actives 1.5% (n = 330,000). inhibition, % at 3.39 µM. Q13093. recombinant pPAFAH, FP-rhodamine probe fluorescence polarization;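 active = inhibition above the mean inhibition across the screen plus 3 SD, cut at about 25% in these data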;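 note: inhibitors block binding of the rhodamine activity-based probe so polarization drops; 0% = enzyme with DMSO and 100% = wells lacking pPAFAH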
Target sequence (Q13093 whole entry, looked up): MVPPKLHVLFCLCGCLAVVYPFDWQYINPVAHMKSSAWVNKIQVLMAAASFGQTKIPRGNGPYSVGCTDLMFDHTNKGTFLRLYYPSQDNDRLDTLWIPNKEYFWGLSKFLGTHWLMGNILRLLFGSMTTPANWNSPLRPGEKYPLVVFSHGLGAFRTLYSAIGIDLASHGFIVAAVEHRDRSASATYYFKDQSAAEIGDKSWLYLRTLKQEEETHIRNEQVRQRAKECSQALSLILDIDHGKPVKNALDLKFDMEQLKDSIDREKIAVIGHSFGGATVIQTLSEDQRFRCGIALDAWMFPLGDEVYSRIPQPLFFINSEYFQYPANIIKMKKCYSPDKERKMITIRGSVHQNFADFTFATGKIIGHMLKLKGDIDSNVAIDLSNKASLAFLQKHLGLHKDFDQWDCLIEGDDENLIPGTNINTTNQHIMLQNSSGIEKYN
Starred values were filed as active, the others as inactive.

O=C(CC1CCCC1)N1CCCC(Nc2ccc(F)cc2)C1 (centres undefined) was read as PAFAH2 FP inh 2.8, PAFAH1B2 inh 15.6, PAFAH1B3 inh 7.5, GRIN3A LBD mod 2.4, UCH37 DUB inh -1.0 and pPAFAH FP inh -1.4.
`Cc1cc(C)n(C(=O)c2ccc(NC(=O)C3CC3)cc2)n1` gave PAFAH2 FP inh 2.2, PAFAH1B2 inh 3.7, PAFAH1B3 inh 2.4, GRIN3A LBD mod 0.4, UCH37 DUB inh 3.3 and pPAFAH FP inh 8.8.
For NC(=NN=Cc1ccc(O)cc1)c1nonc1N the results were UCH37 DUB inh 9.6.
Screening Cc1nn(-c2ccccc2)c(C)c1C=NN1CCN(c2ccccc2)CC1 returned UCH37 DUB inh 0.7.
For O=C(CNS(=O)(=O)c1ccccc1)NCC(=O)OCc1ccc(C(=O)c2ccccc2)cc1 the results were PAFAH2 FP inh 0.2, PAFAH1B2 inh 1.4, PAFAH1B3 inh 11.2, GRIN3A LBD mod -2.5, UCH37 DUB inh 3.6 and pPAFAH FP inh 11.7.
CCCNC(=O)OC[C@H]1O[C@H](CCON=C[C@@H](NS(=O)(=O)c2ccc(C)cc2)[C@H](C)/C=C/CC(=O)OC)C=C[C@@H]1Oc1ccc(OC)cc1 was read as UCH37 DUB inh -1.7.
Screening C=CCn1c(N)c(C(=O)Nc2ccccc2)c2nc3ccccc3nc21 returned PAFAH2 FP inh 12.9, PAFAH1B2 inh 1.2, PAFAH1B3 inh 5.1, GRIN3A LBD mod 12.9*, UCH37 DUB inh -4.2 and pPAFAH FP inh 3.3.
`C(=Nn1cnnc1)c1cccc2ccccc12` gave UCH37 DUB inh -5.6.
For COc1cccc(=O)c2c(C)n(C)c(C)c12 the results were PAFAH2 FP inh 10.3, PAFAH1B2 inh 4.5, PAFAH1B3 inh 8.6, GRIN3A LBD mod -4.2, UCH37 DUB inh 1.1 and pPAFAH FP inh 13.1.
`O=C(NN=Cc1cccc(Oc2ccccc2)c1)c1cccc(O)c1` gave UCH37 DUB inh 3.9.
For COc1ccc(C=NNC(=O)C(C)N(c2ccc(OC)cc2)S(C)(=O)=O)cc1 (centres undefined) the results were UCH37 DUB inh 5.2.
Screening O=C(NCc1cccs1)c1cc2c(s1)CS(=O)(=O)C2 returned PAFAH2 FP inh 1.4, PAFAH1B2 inh 5.2, PAFAH1B3 inh -2.2, GRIN3A LBD mod 15.3*, UCH37 DUB inh 1.3 and pPAFAH FP inh 0.6.
CC(CC(=O)c1ccccc1)=NNC(=O)CC#N was read as UCH37 DUB inh 1.1.
For O=C(Nc1ccc(S(=O)(=O)N2CCCC2)cc1)c1ccc(Br)o1 the results were PAFAH2 FP inh -1.0, PAFAH1B2 inh 6.7, PAFAH1B3 inh -5.7, GRIN3A LBD mod 0.8, UCH37 DUB inh 1.8 and pPAFAH FP inh 2.8.
Screening Cc1ccc(C)n1-c1sc2c(c1C(=O)O)CCCC2 returned PAFAH2 FP inh 16.5, PAFAH1B2 inh 2.5, PAFAH1B3 inh -2.4, GRIN3A LBD mod -0.1, UCH37 DUB inh 3.9 and pPAFAH FP inh 25.5*.
`CCn1nc(C)c(CN2CCC(n3nccc3NC(=O)Cc3ccccc3)CC2)c1C` gave PAFAH2 FP inh 2.5, PAFAH1B2 inh 3.1, PAFAH1B3 inh -1.4, GRIN3A LBD mod 14.1*, UCH37 DUB inh 2.7 and pPAFAH FP inh 3.5.
For Cc1ccc(C=NNC(=O)c2cccc(NC(=O)c3ccccc3C)c2)o1 the results were UCH37 DUB inh 5.4.
Screening Cc1cccc(C)c1-n1c(C)cc(C=NNC(N)=S)c1C returned UCH37 DUB inh 1.4.
Screening O=S1(=O)Nc2c(ccc3cccnc23)-c2ccccc21 returned PAFAH2 FP inh 12.2, PAFAH1B2 inh 5.4, PAFAH1B3 inh 11.6, UCH37 DUB inh 2.8 and pPAFAH FP inh 26.6*.
For O=C(Nc1ccccc1O)c1c(O)c2c([nH]c1=O)CCCC2 the results were PAFAH2 FP inh 4.3, PAFAH1B2 inh 9.1, PAFAH1B3 inh 15.0, GRIN3A LBD mod 13.9* and pPAFAH FP inh 6.6.
C=CCNC(=S)NN=Cc1ccc(C(F)(F)F)cc1 was read as UCH37 DUB inh 0.8.
Screening N/C(=N\OC(=O)CCc1ccccc1)c1cccc(Br)c1 returned PAFAH2 FP inh 6.0, PAFAH1B2 inh 66.5*, PAFAH1B3 inh 7.6, GRIN3A LBD mod -21.2, UCH37 DUB inh 2.2 and pPAFAH FP inh 4.2.
COc1cc(NC(=O)c2cc(OC)c(OC)c(OC)c2)c2ncccc2c1 was read as PAFAH2 FP inh -1.6, PAFAH1B2 inh 26.7*, PAFAH1B3 inh 10.3 and GRIN3A LBD mod -0.7.
